Assay results reported in ChEMBL document CHEMBL1817601, “6,7-Dihydro-5H-cyclopenta[d]pyrazolo[1,5-a]pyrimidines and their derivatives as novel corticotropin-releasing factor 1 receptor antagonists” (Bioorg Med Chem, 2011).
The source made the active and inactive calls. No cut-off for these calls is given here.

Assays:
[1] = biological target: T1, Corticotropin-releasing factor receptor 1 (Homo sapiens, UniProt P34998); experiment: Antagonist activity at human corticotropin-releasing factor receptor 1 expressed in CHO-K1 cells assessed as inhibition of CRF-induced cAMP production after 15 mins by enzyme immunoassay; format: functional, cell-based
T1 sequence (P34998 whole entry): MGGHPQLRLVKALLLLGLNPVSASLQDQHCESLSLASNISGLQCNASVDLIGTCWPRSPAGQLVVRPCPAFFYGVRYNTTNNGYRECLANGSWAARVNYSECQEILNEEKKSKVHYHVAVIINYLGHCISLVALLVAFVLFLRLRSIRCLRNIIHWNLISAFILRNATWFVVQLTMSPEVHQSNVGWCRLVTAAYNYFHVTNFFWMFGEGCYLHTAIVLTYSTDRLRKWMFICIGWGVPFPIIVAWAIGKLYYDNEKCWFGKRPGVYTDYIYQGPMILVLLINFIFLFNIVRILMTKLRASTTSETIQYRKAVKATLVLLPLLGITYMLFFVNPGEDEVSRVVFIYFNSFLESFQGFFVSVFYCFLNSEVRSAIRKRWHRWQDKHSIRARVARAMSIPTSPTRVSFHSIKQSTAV
In short: (§1)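 CHO-K1 cells expressing CRF1 seeded at 1 × 10⁴ cells/well and incubated overnight. Cells washed with F-12, then preincubated 10 min at 37 °C in F-12 with 1 mmol/l IBMX. Compound (1–10,000 nmol/l) added with medium containing 10 nmol/l CRF (stock), then 15 min at 37 °C. Cells chilled and cAMP measured by enzyme immunoassay, blank-corrected; IC50 taken from concentration–response curves.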

[2] = biological target: T1, Corticotropin-releasing factor receptor 1; experiment: Displacement of [125I]CRF from human corticotropin-releasing factor receptor 1 expressed in CHO-K1 cells after 2 hrs by gamma counting; format: cell-based
In short: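 Crude membranes prepared from CRF1-expressing CHO-K1 cells in 50 mmol/l Tris-HCl with 10 mmol/l MgCl2, 2 mmol/l EDTA and aprotinin. Membranes incubated with 0.5 nmol/l (stock) ¹²⁵I human/rat CRF and compound (1–10,000 nmol/l) for 2 h at room temperature. Reaction ended by centrifugation, pellet washed with PBS/0.01% Triton X-100. IC50 of specific binding taken from concentration–response curves.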

[3] = tested on: Rattus norvegicus; experiment: Anxiolytic activity in swim stress-loaded Sprague-Dawley rat assessed as increase in time spent in open arms at 3 mg/kg, po after 1 hr by plus-maze test; format: functional, organism-based; design: dose 3 mg/kg
In short: (§2)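 Male Sprague–Dawley rats (230–280 g) given 0.5% MC vehicle or compound orally 1 h before testing. Rats forced to swim 90 s in 22 °C water, then placed at the maze centre facing a closed arm. Behaviour video-tracked for 5 min; time in open arms and open-arm entries scored. 16 rats per group, mean ± S.E.; Dunnett test against vehicle.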

[4] = biological target: T2, Corticotropin-releasing factor receptor 1 (Rattus norvegicus, UniProt P35353); experiment: Antagonist activity at rat corticotropin-releasing factor receptor 1 expressed in CHO-K1 cells assessed as inhibition of CRF-induced cAMP production after 15 mins by enzyme immunoassay; format: functional, cell-based; in short: as §1
T2 sequence (P35353 whole entry): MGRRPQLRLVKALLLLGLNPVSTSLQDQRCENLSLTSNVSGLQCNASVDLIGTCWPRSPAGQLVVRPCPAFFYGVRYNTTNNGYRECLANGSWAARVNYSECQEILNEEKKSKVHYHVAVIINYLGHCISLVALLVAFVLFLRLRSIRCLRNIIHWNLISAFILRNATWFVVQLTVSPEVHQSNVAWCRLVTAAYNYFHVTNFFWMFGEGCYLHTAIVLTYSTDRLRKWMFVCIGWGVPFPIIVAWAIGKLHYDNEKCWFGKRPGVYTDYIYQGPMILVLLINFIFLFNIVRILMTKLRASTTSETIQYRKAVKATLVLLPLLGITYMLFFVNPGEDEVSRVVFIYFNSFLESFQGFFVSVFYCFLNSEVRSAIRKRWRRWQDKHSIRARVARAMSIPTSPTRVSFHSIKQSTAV

[5] = tested on: Rattus norvegicus; experiment: Anxiolytic activity in swim stress-loaded Sprague-Dawley rat assessed as increase in time spent in open arms at 10 mg/kg, po after 1 hr by plus-maze test; format: functional, organism-based; design: dose 10 mg/kg; in short: as §2
[6] = biological target: T2, Corticotropin-releasing factor receptor 1; experiment: Displacement of [125I]CRF from corticotropin-releasing factor receptor 1 in rat brain membranes after 2 hrs by gamma counting; format: cell membranes
[7] = AUC (infinity) in rat at 0.3 mg/kg, iv; format: ADME, organism-based; design: time infinity, dose 0.3 mg/kg, route intravenous; details: plasma
In short: (§3)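 Fasted male rats (n = 4) dosed intravenously at 0.3 mg/kg. Samples ice-chilled and centrifuged to plasma, then stored at −70 °C. AUC, T1/2, Vss and CL taken from the plasma concentration time course.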

[8] = Total clearance in rat at 0.3 mg/kg, iv; format: ADME, organism-based; design: dose 0.3 mg/kg, route intravenous; details: in vivo; in short: as §3
[9] = Half life in rat at 0.3 mg/kg, iv; format: ADME, organism-based; design: dose 0.3 mg/kg, route intravenous; details: in vivo; in short: as §3
[10] = Volume of distribution at steady state in rat at 0.3 mg/kg, iv; format: ADME, organism-based; design: dose 0.3 mg/kg, route intravenous; details: in vivo, read-out: Vdss; in short: as §3
[11] = AUC (infinity) in rat at 3 mg/kg, po; format: ADME, organism-based; design: time infinity, dose 3 mg/kg, route oral; details: plasma
In short: (§4)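 Fasted male rats (n = 4) given 3 mg/kg orally in saline with 0.5% MC (w/v). Jugular vein blood (heparinized syringe) taken at 1, 2, 4, 6, 8, 24, 48, 72 h. Plasma obtained by centrifugation and stored at −70 °C. AUC, Cmax, Tmax and T1/2 derived from the plasma concentration time course.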

[12] = Tmax in rat at 3 mg/kg, po; format: ADME, organism-based; design: dose 3 mg/kg, route oral; details: in vivo; in short: as §4
[13] = Cmax in rat at 3 mg/kg, po; format: ADME, organism-based; design: dose 3 mg/kg, route oral; details: in vivo; in short: as §4
[14] = Half life in rat at 3 mg/kg, po; format: ADME, organism-based; design: dose 3 mg/kg, route oral; details: in vivo; in short: as §4
[15] = Oral bioavailability in rat at 3 mg/kg; format: ADME, organism-based; details: in vivo
[16] = Ratio of drug level in brain to plasma in rat at 3 mg/kg, po after 1 hr; format: ADME, organism-based; design: dose 3 mg/kg, route oral; details: read-out: BPR

Structure (SMILES) | EC50 [1] [nM] | IC50 [2] [nM] | further results
CCC(CC)Nc1c2c(nc3c(-c4ccc(OC)cc4C)c(C)nn13)CSC2 | 150 | 37 | 
CCC(CC)Nc1c2c(nc3c(-c4ccc(OC)cc4C)cnn13)CCC2 |  | 240 | 
CCC(CC)Nc1c2c(nc3c(-c4ccc(OC)cc4Cl)c(C)nn13)CCC2 [ONO-2333MS] | 40 | 4 | Activity [3]: Active; EC50 [4]: 40 nM; Activity [5]: Active; IC50 [6]: 7 nM; AUC(0-inf) [7]: 278 ng·h/mL; clearance [8]: 18 mL/min/kg; half-life [9]: 4.7 h; Vd [10]: 1.78 L/kg; AUC(0-inf) [11]: 608 ng·h/mL; Tmax [12]: 1 h; Cmax [13]: 87.1 ng/mL; half-life [14]: 7.8 h; bioavailability [15]: 22%; Kp at 1 h [16]: 0.4
CCC(CC)Nc1c2c(nc3c(-c4ccc(OC)cc4C)c(C)nn13)CCN2 |  | 170 | 
CCC(CC)Nc1c2c(nc3c(-c4ccc(OC)cc4C)c(C)nn13)CCS2 |  | 80 | 
CCC(CC)Nc1c2c(nc3c(-c4ccc(OC)cc4C)c(C(F)(F)F)nn13)CCC2 |  | 59 | 
CCC(CC)Nc1c2c(nc3c(-c4ccc(OC)cc4C)c(C)nn13)CCC2 | 170 | 37 | 
CCC(CC)Nc1c2c(nc3c(-c4ccc(OC)c(OC)c4)c(C)nn13)CCC2 |  | 600 | 
CCC(CC)Nc1c2c(nc3c(-c4ccc(OC(F)F)cc4Cl)c(C)nn13)CCC2 | 200 | 3 | 
CCOc1ccc(-c2c(C)nn3c(NC(CC)CC)c4c(nc23)CCC4)c(Cl)c1 |  | 71 | 
CCC(CC)Nc1c2c(nc3c(-c4ccc(OC)cc4C)c(C)nn13)COC2 | 75 | 35 | 
CCC(CC)Nc1c2c(nc3c(-c4cc(C)ccc4C)c(C)nn13)CCC2 |  | 820 | 
CCC(CC)Nc1c2c(nc3c(-c4cc(C)c(OC)cc4C)c(C)nn13)CCC2 | 47 | 22 | 
CCC(CC)Nc1c2c(nc3c(-c4ccc(OC)cc4C)c(C)nn13)CCO2 | 640 | 31 | 
CCC(CC)Nc1c2c(nc3c(-c4ccc(OC)cc4C)c(C4CCC4)nn13)CCC2 |  | 490 | 
CCC(CC)Nc1c2c(nc3c(-c4c(C)cc(OC)cc4C)c(C)nn13)CCC2 | 80 | 9 | 
CCC(CC)Nc1c2c(nc3c(-c4ccc(OC)cc4C)c(CSC)nn13)CCC2 |  | 620 | 
CCC(CC)Nc1cc(C)nc2c(-c3ccc(OC)cc3Cl)c(C)nn12 | 31 | 6 | 
CCC(CC)Nc1c2c(nc3c(-c4ccc(OC)cc4Cl)c(C)nn13)OCC2 | 8 | 84 | 
CCC(CC)Nc1c2c(nc3c(-c4ccc(Cl)cc4Cl)c(C)nn13)CCC2 | 200 | 37 | 
CCC(CC)Nc1c2c(nc3c(-c4ccc(OC(F)(F)F)cc4Cl)c(C)nn13)CCC2 |  | 15 | 
CCc1nn2c(NC(CC)CC)c3c(nc2c1-c1ccc(OC)cc1C)CCC3 |  | 97 | 
CCC(CC)Nc1c(C)c(C)nc2c(-c3ccc(OC)cc3Cl)c(C)nn12 | 100 | 49 | 
CCC(CC)Nc1c2c(nc3c(-c4ccc(F)cc4C)c(C)nn13)CCC2 |  | 93 | 
CCC(CC)Nc1c2c(nc3c(-c4ccc(OC)cc4Cl)c(C)nn13)COC2 | 66 | 22 | 
CCC(CC)Nc1cc(C)nc2c(-c3ccc(OC)cc3C)c(C)nn12 |  |  | IC50 [1]: 10 nM
CCC(CC)Nc1c2c(nc3c(-c4ccc(OC)cc4Cl)c(C)nn13)CCO2 | 4 | 7 | 
CCC(CC)Nc1c2c(nc3c(-c4ccc(N(C)C)cc4C)c(C)nn13)CCC2 |  | 38 | 
CCC(CC)Nc1c2c(nc3c(-c4ccc(OC)cc4SC)c(C)nn13)CCC2 |  | 49 | 
CCC(CC)Nc1c2c(nc3c(-c4ccc(C)cc4C)c(C)nn13)CCC2 | 920 | 72 | 
